Reference: ChEMBL document CHEMBL2029267, “Rapid assembly of a library of lipophilic iminosugars via the thiol-ene reaction yields promising pharmacological chaperones for the treatment of Gaucher disease” (J Med Chem, 2012)
Positions count from the first letter of the chain named. Activity calls are given as the source filed them. The calls are words filed in the database; no cut-off is given here.

What was measured:
[1] = target: T1, Lysosomal acid glucosylceramidase (Homo sapiens, UniProt P04062); experiment: Competitive inhibition of wild type human glucocerebrosidase using 4-methylumbelliferyl beta-D-glucopyranoside as substrate after 15 mins by Dixon and Line-Weaver Burk plot analysis […]
T1 sequence (P04062 whole entry): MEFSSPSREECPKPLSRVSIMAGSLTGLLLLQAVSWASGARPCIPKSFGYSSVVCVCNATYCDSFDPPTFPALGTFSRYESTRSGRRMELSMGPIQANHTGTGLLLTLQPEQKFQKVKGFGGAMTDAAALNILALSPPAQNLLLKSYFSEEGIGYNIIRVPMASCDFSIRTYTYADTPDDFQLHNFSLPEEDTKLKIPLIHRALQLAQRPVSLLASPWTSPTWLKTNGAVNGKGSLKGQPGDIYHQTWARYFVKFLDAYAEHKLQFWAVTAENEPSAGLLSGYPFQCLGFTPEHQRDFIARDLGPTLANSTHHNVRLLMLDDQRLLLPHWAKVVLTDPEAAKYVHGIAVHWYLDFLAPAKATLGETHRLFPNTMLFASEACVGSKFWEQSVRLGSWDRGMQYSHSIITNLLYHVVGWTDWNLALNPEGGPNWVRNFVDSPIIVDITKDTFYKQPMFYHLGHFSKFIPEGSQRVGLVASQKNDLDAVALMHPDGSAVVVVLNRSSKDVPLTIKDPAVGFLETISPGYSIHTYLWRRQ

[2] = target: Lysosomal alpha-glucosidase (Homo sapiens) (UniProt P10253); experiment: Inhibition of human lysosomal alpha-glucosidase using 4-methylumbelliferyl alpha-D-glucopyranoside as substrate at 200 uM by fluorimetric analysis
How it was run: (§1)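 Enzyme source was a lysosomal-enzyme-enriched ConA-bound human placental fraction, run in 100 mM citrate–phosphate pH 4.5 with 0.025% human serum albumin at 37 °C. Compound was tested at 200 μM in triplicate. An equal volume of 4-MU substrate was added: α-Glc 3.0 mM (α-glucosidase), α-Gal 1.0 mM (α-galactosidase), β-Gal 0.5 mM (β-galactosidase). Reactions were stopped with 4-fold excess 100 mM aminomethylpropanol and fluorescence read at 365/460 nm.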

Homo sapiens [3] = species on record: Homo sapiens; experiment: Inhibition of human lysosomal alpha-galactosidase using 4-methylumbelliferyl alpha-D-galactopyranoside as substrate at 200 uM by fluorimetric analysis; how it was run: as §1
[4] = target: T2, Beta-galactosidase (Homo sapiens) (UniProt P16278); experiment: Inhibition of human lysosomal beta-galactosidase using 4-methylumbelliferyl beta-Dgalactopyranoside as substrate at 200 uM by fluorimetric analysis; how it was run: as §1
T2 sequence (whole entry): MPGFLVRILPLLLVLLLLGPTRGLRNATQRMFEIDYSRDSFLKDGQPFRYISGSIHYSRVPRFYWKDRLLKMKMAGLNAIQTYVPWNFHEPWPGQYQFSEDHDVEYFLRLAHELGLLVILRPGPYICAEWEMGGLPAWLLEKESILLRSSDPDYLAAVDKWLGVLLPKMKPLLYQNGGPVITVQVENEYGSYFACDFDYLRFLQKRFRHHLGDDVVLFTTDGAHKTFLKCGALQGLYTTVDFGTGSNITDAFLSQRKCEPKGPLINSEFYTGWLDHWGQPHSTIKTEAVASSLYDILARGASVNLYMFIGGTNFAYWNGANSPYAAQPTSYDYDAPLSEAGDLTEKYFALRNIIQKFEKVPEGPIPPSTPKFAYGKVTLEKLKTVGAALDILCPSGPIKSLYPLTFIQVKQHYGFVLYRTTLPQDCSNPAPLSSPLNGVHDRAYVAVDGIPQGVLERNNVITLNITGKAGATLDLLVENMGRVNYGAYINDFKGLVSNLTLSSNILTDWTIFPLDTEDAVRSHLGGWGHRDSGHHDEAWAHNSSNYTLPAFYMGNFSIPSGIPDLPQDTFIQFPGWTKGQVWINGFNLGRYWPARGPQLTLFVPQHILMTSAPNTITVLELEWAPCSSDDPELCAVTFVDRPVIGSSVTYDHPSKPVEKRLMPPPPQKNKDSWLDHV

[5] = target: T3, Cytosolic beta-glucosidase (Homo sapiens, UniProt Q9H227); experiment: Inhibition of human cytosolic beta-glucosidase using 4-methylumbelliferyl beta-D-glucopyranoside as substrate after 15 mins by fluorimetric analysis
T3 sequence (Q9H227 whole entry): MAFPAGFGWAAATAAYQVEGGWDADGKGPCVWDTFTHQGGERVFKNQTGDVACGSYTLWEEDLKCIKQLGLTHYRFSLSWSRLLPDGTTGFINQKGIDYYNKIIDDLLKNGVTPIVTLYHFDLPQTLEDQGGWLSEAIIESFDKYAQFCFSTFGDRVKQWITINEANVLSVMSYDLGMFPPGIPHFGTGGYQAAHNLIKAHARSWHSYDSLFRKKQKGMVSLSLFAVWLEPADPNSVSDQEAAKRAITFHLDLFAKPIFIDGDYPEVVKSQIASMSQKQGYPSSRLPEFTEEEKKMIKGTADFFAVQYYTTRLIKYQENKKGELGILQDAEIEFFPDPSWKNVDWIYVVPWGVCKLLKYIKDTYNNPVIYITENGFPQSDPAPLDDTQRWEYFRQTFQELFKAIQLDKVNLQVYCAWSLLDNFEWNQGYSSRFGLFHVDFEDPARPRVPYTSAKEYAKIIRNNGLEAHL
How it was run: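 Purified human cytosolic neutral β-glucosidase was preincubated 15 min at room temperature with a 3-fold compound dilution series. An equal volume of 10 mM 4-MU β-D-glucoside in 100 mM citrate–phosphate pH 7.0 was added, then incubated 30 min at 37 °C. The reaction was stopped with 4-fold excess 100 mM 2-amino-2-methylpropanol and read at ex 365/em 460 nm. IC50 came from nonlinear fitting.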

Homo sapiens [6] = species on record: Homo sapiens; experiment: Activation of beta-N-acetyl hexosaminidase in gaucher patient fibroblast using 4-methylumbelliferyl N-acetyl-beta-D-glucosaminide as substrate
How it was run: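 Patient fibroblasts (GD, homozygous mutant GBA) grown in α-MEM with 10% FCS at 37 °C, CO2, with compound for 5 days. Lysates prepared in pH 5.5 citrate–phosphate with Triton X-100 and taurocholate. Lysosomal β-N-acetyl hexosaminidase activity read with fluorogenic 4-MU N-acetyl-β-D-glucosaminide at each compound concentration.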

[7] = Cytotoxicity against gaucher patient fibroblast assessed as decrease in cell viability at 10 uM after 5 days by alamar blue assay; format: cell-based; conditions: human, 120 h
How it was run: (§2)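 Viability of GD patient fibroblasts grown with compound at 10, 33 and 100 μM was read by a resazurin-based spectrophotometric assay.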

[8] = target: T4, Lysosomal acid glucosylceramidase (Homo sapiens) (UniProt P04062); experiment: Thermal denaturation of human glucocerebrosidase by differential scanning fluorimetry assessed as change in melting temperature at 100 uM and pH 7
T4 sequence (whole entry): T1 sequence (P04062 whole entry)

[9] = system: T5, Lysosomal acid glucosylceramidase (Homo sapiens), P04062 [N409S]; experiment: Activation of intracellular glucocerebrosidase p.N370S mutant in gaucher patient fibroblast using 4-methylumbelliferyl beta-D-glucopyranoside as substrate relative to control
T5 sequence (whole entry): T1 sequence (P04062 whole entry) with N409S

Homo sapiens [10] = species on record: Homo sapiens; experiment: Activation of intracellular glucocerebrosidase p.L444P mutant in gaucher patient fibroblast using 4-methylumbelliferyl beta-D-glucopyranoside as substrate relative to control
[11] = system: T5, Lysosomal acid glucosylceramidase (Homo sapiens), P04062 [N409S]; experiment: Activation of intracellular glucocerebrosidase p.N370S mutant in gaucher patient fibroblast using 4-methylumbelliferyl beta-D-glucopyranoside as substrate assessed as concentration at which 50% of maximum increase in activity
Homo sapiens [12] = species on record: Homo sapiens; experiment: Activation of intracellular glucocerebrosidase p.L444P mutant in gaucher patient fibroblast using 4-methylumbelliferyl beta-D-glucopyranoside as substrate assessed as concentration at which 50% of maximum increase in activity
[13] = Cytotoxicity against gaucher patient fibroblast assessed as decrease in cell viability at 100 uM after 5 days by alamar blue assay; format: cell-based; conditions: human, 120 h; how it was run: as §2

Ki [1]	inhibition [2]	inhibition (Homo sapiens [3])	inhibition [4]	IC50 [5]	inhibition (Homo sapiens [6])	deltaTm [8]	fold change (FC) [9]	fold change (FC) (Homo sapiens [10])	Activity [11]	Activity (Homo sapiens [12])	SMILES	Activity [7]	Activity [13]
0.4 nM	inactive	inactive	inactive	2000 nM	Active	20 K	1.6	1.2	1 nM	0.6 nM	CCCCCCCCSCC[C@H]1NC[C@@H](O)[C@H](O)[C@H]1O.Cl	Toxic	
1.8 nM	inactive	inactive	inactive			15 K	2.1	1.3	2.7 nM	0.6 nM	CCCCCCSCC[C@H]1NC[C@@H](O)[C@H](O)[C@H]1O.Cl		Toxic
